Data set [1] relates to Sindbis virus. The experiment in a line: Reduction of Sindbis virus infection-induced mortality rate in newborn BALB/c mouse assessed as long term survivors at 100 mg/kg. The data set is classed as functional. An outline of the steps: (§1)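 Newborn BALB/c mice, 2–3 days old, ≈2 g, were inoculated intracerebrally with 20 μl medium holding 100 × LD50 SINV. Compound (20 μl, 5, 50 or 100 mg/kg BW) was mixed into the inoculum. There were 11 mice per group, counted at 3–7 days. Virus-alone and compound-alone controls were included.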

Data set [2] relates to Tobacco mosaic virus. The experiment in a line: Antiviral activity against TMV U1 infected Nicotiana tabacum cv K326 plant leaves assessed as inhibition of systemic virus infection. The data set is classed as functional, organism-based.
Data set [3] concerns Sindbis virus. The experiment in a line: Reduction of mortality rate in Sindbis virus-infected newborn BALB/c mouse assessed as long term survivors at 5 mg/kg. The data set is classed as functional. An outline of the steps: as §1
Data set [4] relates to Tobacco mosaic virus. Description: Inhibition of TMV U1 multiplication in tobacco BY2 protoplast at 10 nM assessed as inhibition of local lesions on Chenopodium quinoa leaves by local lesion assay after 3 days postinfection. Format: functional. As to conditions: U1, 72 h. The method in brief:
(§2)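 TMV premixed with compound at a range of concentrations used to inoculate tobacco BY-2 protoplasts; virus multiplication then assayed by counting local lesions on the local lesion host Chenopodium quinoa.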

Data set [5] concerns Tobacco mosaic virus. The experiment in a line: Reduction of coat protein sgRNA level in TMV U1 infected tobacco BY2 protoplast at 50 nM administered after 4 hrs postinfection. Format: functional, organism-based. The method in brief:
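BY-2 protoplasts infected with TMV supplemented with compound up to 50 nM; total RNA extracted by TRIzol 4 h after infection, and CP sgRNA, I₂ sgRNA and genomic RNA detected by Northern blot with CP gene probe, 28S rRNA as loading control.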

In data set [6] the test system is Tobacco mosaic virus. Description: Inhibition of TMV U1 multiplication in tobacco BY2 protoplast at 20 nM assessed as local lesion size on Chenopodium quinoa leaves by local lesion assay. Format: functional.
The subject of data set [7] is Tobacco mosaic virus. The experiment in a line: Inhibition of TMV U1 multiplication in tobacco BY2 protoplast at 40 nM assessed as local lesion size on Chenopodium quinoa leaves by local lesion assay. Format: functional.
The subject of data set [8] is Tobacco mosaic virus. Description: Inhibition of TMV U1 multiplication in tobacco BY2 protoplast at 50 nM assessed as inhibition of local lesions on Chenopodium quinoa leaves by local lesion assay after 3 days postinfection. Format: functional. As to conditions: U1, 72 h. The method in brief: as §2
A short description of data set [9]: Growth inhibition of hamster BHK21 cells at 100 nM after 48 hrs. Format: cell-based, Mesocricetus auratus. As to conditions: bhk-21, 48 h, 0.1 µM. An outline of the steps: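 BHK-21 cells mock-infected and incubated with 100 nM compound for 48 h; cell morphology and growth examined by light microscopy.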
Data set [10] relates to Tobacco mosaic virus. The experiment in a line: Reduction of coat protein level in TMV U1 infected tobacco BY2 protoplast by ELISA. Format: functional, organism-based. An outline of the steps:
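BY-2 protoplasts inoculated with TMV pretreated with a range of compound concentrations; coat protein measured by ELISA, three repeats per concentration, mean ± SD.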
A general note: In an ELISA, binding on a coated surface is turned into a signal by an enzyme label.

In data set [11] the test system is Tobacco mosaic virus. Description: Inhibition of TMV U1 replication in tobacco BY2 protoplast at 50 nM by local lesion assay using Chenopodium quinoa leaves. Format: functional, organism-based. The method in brief:
as §2

The subject of data set [12] is Japanese encephalitis virus. The experiment in a line: Antiviral activity against Japanese encephalitis virus in C6 cells assessed as inhibition of virus-induced cytopathogenicity. Format: functional, organism-based.
Data set [13] deals with unidentified adenovirus. Description: Antiviral activity against adenovirus in 983A cells assessed as inhibition of virus-induced cytopathogenicity. The data set is classed as functional, organism-based. The method in brief: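 Cells seeded at 2 × 10⁵ per well 24 h before use (BHK-21 for GETV, H9 for HIV, CIK for Reovirus, 983A for adenovirus, Veto for measles virus). Infected at a dose giving 100% cytopathic effect at 3 dpi; virus premixed with compound at final 100, 50, 10, 3, 2, 1.5, 1, 0 nM. Infected and uninfected untreated controls on each plate.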
For orientation: Cytopathic effects are the visible damage that an infection or toxin causes in cultured cells.

Data set [14] has as its system Sindbis virus. Description: Reduction of Sindbis virus infection-induced mortality rate in newborn BALB/c mouse assessed as long term survivors at 50 mg/kg. Format: functional. The method in brief:
as §1

Data set [15] has as its system Tobacco mosaic virus. The experiment in a line: Inhibition of TMV U1 multiplication in tobacco BY2 protoplast at 30 nM assessed as inhibition of local lesions on Chenopodium quinoa leaves by local lesion assay after 3 days postinfection. Format: functional. As to conditions: U1, 72 h. The method in brief:
as §2

Data set [16] has as its system Sindbis virus. Description: Decrease in Sindbis virus XJ160 accumulation in BHK21 cells […] by ELISA. As to conditions: XJ160, BHK-21. Format: functional, organism-based. The method in brief: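 BHK-21 cells inoculated with SINV XJ-160 premixed with compound (MOI 0.01, 15-min pretreatment, 1-h adsorption). Virus accumulation measured by ELISA as blank-subtracted OD₄₅₀, averaged over nine repeats per concentration.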

Our source for the Activity, inhibition and EC50 values is ChEMBL document CHEMBL1156462, “Seco-pregnane steroids target the subgenomic RNA of alphavirus-like RNA viruses” (Proc Natl Acad Sci U S A, 2007).

Calls of active or inactive are those of the source. No cut-off for these calls is given here.

As to `CO[C@@H]1C[C@H](O[C@H]2CC[C@@]3(C)C(=CC[C@H]4C(=O)OC5CO[C@]6(C)OC=C(CC[C@@H]43)[C@H]56)C2)O[C@H](C)[C@H]1O[C@H]1C[C@H](O)[C@H](O[C@@H]2C[C@@H](OC)[C@H](O[C@@H]3O[C@H](CO)[C@@H](O[C@@H]4O[C@H](CO)[C@@H](O)[C@H](O)[C@H]4O)[C@H](O)[C@H]3O)[C@@H](C)O2)[C@@H](C)O1` (stereo partly specified) [PANICULATUMOSIDE C], the Activity in [1] was 100%; in [3], 18%; in data set [6] it was 1.6 mm; in data set [7], 1 mm; in [9] it was “Non-toxic”; in [10], “Dose-dependent effect”. For the same molecule, the Activity in data set [14] stood at 54%. The outcome in data set [2], in data set [5] and in data set [11] was Active. Besides, the inhibition (usually the relative decrease from the control value, in per cent) at 0.01 µM in [4] was 19%. Moreover, the inhibition at 0.05 µM in data set [8] worked out at 100%. Besides, the figures for the EC50 in data set [12], in [13] and in [16] were greater than 25 µM, greater than 25 µM and 0.0015 µM, respectively. Moreover, the inhibition at 0.03 µM in [15] came to 72%.
